# Rows were chosen to be rich in hits. Some 3.3% of all compounds tested hit in one or more screens of this group.
# SENP8 block-1: SENP8 protease inhibitors, primary screen, biochemical, luminescence; inhibition, % at 10 µM; 330,000 compounds, 1.2% hits; purified SENP8, Z-RLRGG-aminoluciferin cleavage; in the data active means inhibition above about 50%
# SENP6 inh: SENP6 protease inhibitors, primary screen, biochemical, luminescence, uHTS; Sentrin-specific protease 6 (Homo sapiens), Q9GZR1; 330,000 compounds, 1.8% hits; inhibition, % at 10 µM; AID 2599, 2010; Recombinant SENP6 catalytic domain, aminoluciferin luminescence;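 active means inhibition above about 50% at the single tested dose, limit read from the data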
# Target sequence (Q9GZR1 628-1112 limits assumed): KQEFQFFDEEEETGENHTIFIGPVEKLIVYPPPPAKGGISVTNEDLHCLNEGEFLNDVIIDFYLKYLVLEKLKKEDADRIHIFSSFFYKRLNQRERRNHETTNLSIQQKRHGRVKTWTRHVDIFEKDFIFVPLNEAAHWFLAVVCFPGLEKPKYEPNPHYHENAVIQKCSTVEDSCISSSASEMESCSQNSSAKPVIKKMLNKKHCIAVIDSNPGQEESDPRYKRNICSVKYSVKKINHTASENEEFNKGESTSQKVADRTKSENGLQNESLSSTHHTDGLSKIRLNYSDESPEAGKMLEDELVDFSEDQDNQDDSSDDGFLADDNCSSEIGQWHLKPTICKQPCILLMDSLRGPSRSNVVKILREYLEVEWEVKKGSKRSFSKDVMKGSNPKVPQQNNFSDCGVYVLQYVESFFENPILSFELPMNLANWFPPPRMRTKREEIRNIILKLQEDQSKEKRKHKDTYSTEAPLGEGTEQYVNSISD
# SENP8 block-2: human SENP8 protease inhibitors, primary screen, biochemical, fluorescence, Nedd8 protein substrate, uHTS | Sentrin-specific protease 8 (Homo sapiens), Q96LD8 | recombinant SENP8 | inhibition, % at 20 µM | 360,000 compounds, 0.64% hits; in the data active means inhibition mostly above about 40%, no sharp cut-off; inactive means mostly below about 27%
# SENP7 block: SENP7 protease inhibitors, primary screen, biochemical, luminescence, uHTS; AID 434973, 2010; 330,000 compounds, 1.5% hits; inhibition, % at 5 µM; recombinant SENP7, Z-RLRGG-aminoluciferin luminescence, 40 min;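 active means inhibition above about 50% at the single test dose, limit read from the data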
# SENP1 inh: human SENP1 catalytic domain inhibitors, primary screen, biochemical, FRET, uHTS; Sentrin-specific protease 1 (Homo sapiens), Q9P0U3; AID 624204, 2012; inhibition, % at 10 µM; 360,000 compounds, 0.21% hits; recombinant SENP1 catalytic domain, CyPet-SUMO1-YPet FRET cleavage;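 active means inhibition at least 30% at 10 µM, raw YFP signal under a set limit, fluorescence ratio 0.5 to 1.5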
#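 Material – human SENP1 catalytic domain · Input – SENP1 enzyme, 20 pM final · Compound dosing – single concentration of 10 µM compound, 0.5% DMSO final · Timing – enzyme reaction for 50 min at room temperature, dark · Measured by – FRET fluorescence in CFP and YFP emission channels · Control set – no-enzyme wells low, DMSO-plus-enzyme wells high control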
# CendR NRP1 mod: modulators of CendR peptide binding to NRP-1, primary screen, biochemical, fluorescence polarization, uHTS. Neuropilin-1 (Homo sapiens), O14786. FAM-RPARPAR peptide binding to NRP-1. inhibition, % at 25 µM. 360,000 compounds, 0.85% hits;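 active means inhibition or corrected inhibition above about 18%, plus a signal ratio from 0.5 to 1.5, limit read from the data, passing the limit was not always enough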
# Hits are given with their value; . = inactive; / = no result shown.
SMILES,SENP8 block-1,SENP6 inh,SENP8 block-2,SENP7 block,SENP1 inh,CendR NRP1 mod
CC(=O)[C@@H]1[C@@H]2C(=O)N(C3CCCCC3)C(=O)[C@@H]2C2c3ccccc3C=CN21 (stereo partly specified),.,54.9,/,.,/,/
CC(C)C[C@H](NC(=O)/C=C/[C@H]1O[C@@H](n2ccc(=O)[nH]c2=O)[C@H](O)[C@@H]1O)C(=O)O,/,/,.,/,.,.
COCCOC(=O)c1c(C)oc2ccc(NS(=O)(=O)c3cccs3)cc12,.,.,.,.,.,.
OC(c1cccnc1)c1nc(-c2ccc3c(c2)OCO3)cs1 (stereo unspecified),/,/,.,/,.,.
O=Cc1ccc2noc(-c3ccc(F)cc3)c2c1,.,.,.,.,.,24
Cc1cc(C)c(-c2csc(NC(=O)C3=COCCO3)n2)c(C)c1,.,.,.,.,.,.
Cc1cccc(NC(=O)CSc2nc3sc(C)cc3c(=O)n2C)c1,/,/,.,/,.,19
CCOC(=O)c1ccc(NS(=O)(=O)c2cc(-c3nnnn3CC)ccc2OC)cc1,.,.,.,.,.,.
C=CCN1C(=O)/C(=C/c2ccsc2)SC1=S,.,.,46,.,.,.
Cc1ccsc1CNC(=O)C1(C)CCCN1CC(C)C (stereo unspecified),/,/,.,/,.,.
CC(C)(C)c1ccc(C(=O)N2CCC2(C)C(=O)Nc2ccc3nc[nH]c3c2)cc1 (stereo unspecified),/,/,.,/,.,.
Oc1cc2c(cc1O)C1c3ccc(O)c(O)c3OCC1(O)C2 (stereo unspecified),.,.,69.2,.,.,.
COC(=O)c1ccc(N=Nc2c(C)[nH]n(-c3ccccc3)c2=O)cc1,.,.,.,.,.,.
CCCN1C(=O)/C(=C/c2ccco2)SC1=Nc1ccc(OC)cc1,.,.,48,.,.,.
C/C(=N\Nc1ccc(C#N)cc1[N+](=O)[O-])c1ccc(O)cc1,.,.,44,.,.,.
CCCCc1cn([C@@H](CCCCN)C(=O)N2CCNCC2)nn1,.,.,.,.,.,22.0
COC(=O)c1ccc(NC(=O)Cc2ccc(F)cc2)cc1,.,.,.,.,.,.
CCOC(=O)[C@H]1[C@H]2COc3ccc(Br)cc3[C@H]2N2C(=O)CN(Cc3ccc(C)cc3)C(=O)[C@@]12C,/,/,.,/,.,.
COC(=O)CCCCC1SCC2NC(=O)NC21O (stereo unspecified),.,.,.,.,.,27
CCOc1ccc(/C=C2/SC(=S)N(n3c(C)ccc3C)C2=O)cc1,.,.,41,.,.,.
Cc1c(N=C2C=CC(=O)c3ccccc32)c(=O)n(-c2ccccc2)n1C,/,/,.,/,.,38
CC(C)C(Cl)=NOC(=O)Nc1ccc(S(N)(=O)=O)cc1,/,/,.,/,.,.
C[C@@]12CCC=C[C@H]1[C@H](c1ccc(/C=C/c3ccccc3)cc1F)N(Cc1ccccc1)C2=O,.,.,.,.,.,20.8
O=C1C2C(C(=O)N1/N=C/c1cc(Br)cc([N+](=O)[O-])c1O)C1C=CC2C12CC2 (stereo unspecified),.,.,40.9,.,.,.
CCCCOC(=O)c1ccc(NS(=O)(=O)c2cc(-c3nnnn3CC)ccc2OC)cc1,.,.,.,.,.,23
SMILES,SENP8 block-1,SENP6 inh,SENP8 block-2,SENP7 block,SENP1 inh,CendR NRP1 mod
CCc1ccc(C=C2SC(=S)N(CCCC(=O)Nc3ccc(C(=O)O)cc3)C2=O)cc1,/,/,.,/,.,.
CN(Cc1ccc(F)cc1)S(=O)(=O)c1ccc2[nH]c(=O)[nH]c2c1,/,/,.,/,.,.
O=C(CSc1ccccn1)N/N=C/c1ccccc1[N+](=O)[O-],.,.,.,.,.,.
COC(=O)c1ccc2nc(C3CCCCC3)c(Cc3ccccc3)n2c1,/,/,.,/,.,.
COc1ccccc1NC(=O)C1=C(C)NC(=O)NC1c1ccccc1F (stereo unspecified),.,.,.,.,.,19.8
O=C(NCCc1c[nH]c2ccccc12)c1ccc([N+](=O)[O-])o1,/,/,.,/,.,.
CCc1nc2ccccc2n1Cc1ccc(OC)c(OC)c1,.,.,.,.,.,.
COC(=O)[C@@]12C[C@@H](CC(=O)N3CCN(C(=O)c4ccco4)CC3)C(=O)N(Cc3ccccc3)C1=CCC(C)(C)C2,/,/,.,/,.,.
CN(CC(=O)Nc1ccccc1Cl)C(=O)COC(=O)Cc1ccc(F)cc1,.,.,.,.,.,.
CCCCn1nnnc1C1(C)CCC(=O)N1CCc1ccc(OC)c(OC)c1 (stereo unspecified),/,/,.,/,.,.
Cc1ccc(-c2nnc(Nc3ccc4c(c3)OCO4)c3ccccc23)cc1S(=O)(=O)NC(C)C,.,.,.,.,.,28.0
COc1ccc(C(=O)NCCn2cc(SCC(=O)Nc3nnc(C)s3)c3ccccc32)cc1,.,.,.,.,.,24.2
Oc1c(Cl)cc(Cl)cc1/C=N/Nc1ncc(Br)cn1,.,.,.,.,.,38.1
COc1ccc(-c2cn[nH]c2C)cc1,.,.,.,.,.,.
Cc1cc(N2CCOCC2)c2c(N)cc(C)c(C)c2n1,.,.,.,.,.,22.4
CCc1ccc(S(=O)(=O)/N=C2\C=C(Nc3ccc(C(=O)O)cc3)C(=O)c3ccccc32)cc1,94,92,44,63,.,.
CCC(CO)Oc1cc(NCc2ccccc2)c2ncn(C(C)C)c2c1 (stereo unspecified),.,.,.,.,.,.
Cc1cc(C)nc(Nc2nc(C(N)c3ccccc3)cs2)n1 (stereo unspecified),/,/,.,/,.,.
COc1ccc(NC(=O)C(c2ccc(C(F)(F)F)cc2)n2c(=O)c(-c3cc4ccccc4[nH]3)nc3ccccc32)cc1 (stereo unspecified),/,/,.,/,.,.
CCN(CC)S(=O)(=O)c1ccc(N=N/C(C(C)=O)=C(/C)O)cc1,.,.,.,.,.,.
CCc1c(-c2ccc(Br)cc2)ncn1Cc1cccc(-c2ccccc2)c1,/,/,.,/,.,.
N#Cc1c(N)nc(N)nc1Nc1ccc(Br)cc1,.,59.9,.,.,.,.
O=c1ccc(N=Nc2ccccc2)ccc1O,/,/,42.6,/,.,.
NC(=O)c1ccccc1OCc1nc2ccccc2s1,.,.,.,.,.,.
Cc1cc(N/C=C/C(=O)c2ccc(Br)cc2)no1,.,.,.,.,.,.
COc1ccc(OC)c(NC(=O)c2sc3nc(Cc4ccccc4)cc(C(F)(F)F)c3c2N)c1,.,.,.,.,.,24
